ChEMBL document CHEMBL1145175, “Investigations on the effects of basic side chains on the hormonal profile of (4R,5S)/(4S,5R)-4,5-bis(4-hydroxyphenyl)-2-imidazolines” (J Med Chem, 2005)

Legend:
Estrogen receptor [1] = target: T1, Estrogen receptor (Homo sapiens, UniProt P03372); experiment: Effective concentration against estrogen receptor alpha of MCF-7-2a cells
T1 sequence (P03372 whole entry): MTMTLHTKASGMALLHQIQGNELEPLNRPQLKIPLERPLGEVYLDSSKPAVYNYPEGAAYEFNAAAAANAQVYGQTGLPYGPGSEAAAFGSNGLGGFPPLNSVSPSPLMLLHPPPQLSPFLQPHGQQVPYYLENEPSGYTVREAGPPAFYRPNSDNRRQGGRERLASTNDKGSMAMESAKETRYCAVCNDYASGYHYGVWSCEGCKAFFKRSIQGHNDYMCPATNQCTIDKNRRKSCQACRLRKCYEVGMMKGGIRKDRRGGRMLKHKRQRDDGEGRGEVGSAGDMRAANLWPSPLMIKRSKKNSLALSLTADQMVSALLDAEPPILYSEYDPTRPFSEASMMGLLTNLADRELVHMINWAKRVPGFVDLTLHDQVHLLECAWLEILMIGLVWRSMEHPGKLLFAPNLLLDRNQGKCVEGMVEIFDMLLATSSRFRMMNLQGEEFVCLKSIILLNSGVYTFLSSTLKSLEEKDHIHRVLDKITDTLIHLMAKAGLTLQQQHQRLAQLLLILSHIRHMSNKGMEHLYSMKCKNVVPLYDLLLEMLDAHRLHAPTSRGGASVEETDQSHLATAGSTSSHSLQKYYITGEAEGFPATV

Estrogen receptor beta [2] = target: T2, Estrogen receptor beta (Homo sapiens, UniProt Q92731); experiment: Effective concentration against estrogen receptor beta of […]
T2 sequence (Q92731 whole entry): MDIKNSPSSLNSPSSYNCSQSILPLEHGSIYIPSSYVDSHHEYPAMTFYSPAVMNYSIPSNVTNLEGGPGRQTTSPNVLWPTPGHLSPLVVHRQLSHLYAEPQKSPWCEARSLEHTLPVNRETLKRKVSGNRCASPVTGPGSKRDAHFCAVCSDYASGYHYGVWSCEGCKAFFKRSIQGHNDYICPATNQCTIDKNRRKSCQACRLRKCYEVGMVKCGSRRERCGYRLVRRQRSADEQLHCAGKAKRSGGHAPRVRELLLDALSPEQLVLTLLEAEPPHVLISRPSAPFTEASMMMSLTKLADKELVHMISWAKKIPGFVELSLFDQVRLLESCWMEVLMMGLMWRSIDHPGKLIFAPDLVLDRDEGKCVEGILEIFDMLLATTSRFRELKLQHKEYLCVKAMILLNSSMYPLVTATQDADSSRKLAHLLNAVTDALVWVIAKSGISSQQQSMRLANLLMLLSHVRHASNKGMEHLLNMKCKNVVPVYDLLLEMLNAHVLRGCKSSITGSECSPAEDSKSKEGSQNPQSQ
Procedure, shortened: (§1)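 U-2 OS cells grown in charcoal-treated FCS medium were transiently co-transfected with pSG5-ERβ FL (0.05 µg) and (ERE)2luc+ reporter (5 µg) using Fugene6, then pooled and reseeded. Compounds were added at 10^-5 to 10^-10 M in 0.1% DMSO for 21 h. Luciferase RLU was normalised to crystal-violet cell mass, in triplicate, and expressed as % of the E2 plateau.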

Estrogen receptor beta [3] = target: T2, Estrogen receptor beta; experiment: Percent activation of estrogen receptor beta in luciferase assay at 10 uM; procedure, shortened: as §1
Estrogen receptor beta [4] = target: T2, Estrogen receptor beta; experiment: Percent inhibition of 0.30 nM estradiol activity on estrogen receptor beta in MCF-7-2a cells at 10 uM; format: cell-based; details: in the assay text read “U-2 OS cells” for “MCF-7-2a cells”
Procedure, shortened: (§2)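 Antagonist mode used U-2 OS cells transiently co-transfected with pSG5-ERβ FL and (ERE)2luc+ in charcoal-stripped medium. Compounds at 10^-5 to 10^-13 M were co-incubated with E2 at 3.0 × 10^-10 M for 21 h. Luciferase luminescence was normalised to crystal-violet cell mass, in triplicate, and reported as % inhibition of the E2 signal.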

Estrogen receptor beta [5] = target: T2, Estrogen receptor beta; experiment: Inhibition of estrogen receptor beta in […] at 10 uM; format: cell-based; procedure, shortened: as §2
Estrogen receptor beta [6] = target: T2, Estrogen receptor beta; experiment: Percent inhibition of 0.30 nM estradiol activity on estrogen receptor beta in U-2 OS cells at 10 uM
Estrogen receptor beta [7] = target: T2, Estrogen receptor beta; experiment: Inhibition of estrogen receptor beta at 10 uM
Estrogen receptor [8] = target: T1, Estrogen receptor; experiment: Inhibition of estrogen receptor alpha in MCF-7-2a cells at 10 uM; format: cell-based

SMILES	EC50 (Estrogen receptor [1]) [µM]	EC50 (Estrogen receptor beta [2]) [µM]	Activation (Estrogen receptor beta [3]) [%]	inhibition (Estrogen receptor beta [4]) [%]	IC50 (Estrogen receptor beta [5]) [µM]	inhibition (Estrogen receptor beta [6]) [%]	IC50 (Estrogen receptor beta [7]) [µM]	IC50 (Estrogen receptor [8]) [µM]
Oc1ccc([C@@H]2N=CN[C@@H]2c2ccc(OCCN3CCCC3)cc2Cl)c(Cl)c1	1.82	0.47	105	30				
CCC1=N[C@H](c2ccc(OCCN3CCCCC3)cc2Cl)[C@H](c2ccc(O)cc2Cl)N1		2.8	92		6	75		
Oc1ccc([C@@H]2N=CN[C@@H]2c2ccc(OCCN3CCCCC3)cc2Cl)c(Cl)c1	1.7	0.6	60	0				
CN(C)CCOc1ccc([C@H]2N=CN[C@H]2c2ccc(O)cc2Cl)c(Cl)c1			75	4				
CN(C)CCOc1ccc([C@H]2N=CN[C@H]2c2ccc(O)cc2)cc1	3.47		36	0				
CN(C)CCOc1ccc([C@H]2NC=N[C@H]2c2ccc(O)cc2Cl)c(Cl)c1	1.5	3.55						
Oc1cc(Cl)c([C@@H]2N=CN[C@@H]2c2ccc(OCCN3CCCCC3)cc2Cl)c(Cl)c1	0.085	0.4	103	0				
CCC1=N[C@H](c2ccc(OCCN3CCCCC3)cc2)[C@H](c2ccc(O)cc2)N1		0.5	95			57	9	0.038
Oc1ccc([C@@H]2N=CN[C@@H]2c2ccc(OCCN3CCCCC3)cc2)cc1			26	12				
